The values that follow come from ChEMBL document CHEMBL1127444, “Aza-tricyclic substance P antagonists” (J Med Chem, 1994).

For one assay, the target named is Substance-P receptor (Homo sapiens, UniProt P25103). The experiment in a line: Tested in vitro for the binding affinity towards NK1 receptor in human IM-9 cells using [125I]-labeled bolton-hunter substance P as ligand. It is filed as cell-based. In short, it runs like this: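 IC50 from six-point concentration–response curves, each concentration in duplicate. Mean ± SEM of three separate experiments.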
Substance-P receptor, sequence (P25103 whole entry): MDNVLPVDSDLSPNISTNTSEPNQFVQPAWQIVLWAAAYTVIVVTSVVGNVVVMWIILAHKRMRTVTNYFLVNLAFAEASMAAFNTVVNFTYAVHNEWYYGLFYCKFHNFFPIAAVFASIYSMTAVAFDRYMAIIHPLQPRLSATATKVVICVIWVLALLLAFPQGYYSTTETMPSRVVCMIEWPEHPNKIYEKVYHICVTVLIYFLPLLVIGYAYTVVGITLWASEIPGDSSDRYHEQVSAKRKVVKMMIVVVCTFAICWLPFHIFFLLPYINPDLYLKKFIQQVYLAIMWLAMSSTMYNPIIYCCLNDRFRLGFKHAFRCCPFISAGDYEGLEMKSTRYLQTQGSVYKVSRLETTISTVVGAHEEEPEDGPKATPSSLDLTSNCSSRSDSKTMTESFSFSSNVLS

The next assay is filed under the species Cavia porcellus. The experiment in a line: Inhibition of capsaicin-induced plasma extravasation in guinea pig ureter. It counts as functional. The method, boiled down: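 Male Hartley guinea pigs (300–400 g), fasted overnight, anaesthetised with pentobarbital 25 mg/kg. Compound given po 1 h before capsaicin, at four doses. Evans Blue 30 mg/kg iv, then 5 min later 30 μM capsaicin in 0.1% BSA Krebs bicarbonate, 10 mL per animal. Killed 10 min later. Ureter extracted in formamide at 60 °C for 24 h and OD read at 600 nm. ED50 with 95% confidence limits.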

In the case of `COc1ccccc1CNC1C2CC3CCC(C2)N3[C@H]1C(c1ccccc1)c1ccccc1` (stereo not given in full), the 50% inhibitory concentration (IC50) on Substance-P receptor stood at 0.92 nM. The molecule further gave an ED50 in the assay filed under Cavia porcellus of 4.13 mg/kg.

In the assay filed under Cavia porcellus, `COc1ccccc1CN[C@H]1C2C3CCCC2CN(C3)[C@H]1C(c1ccccc1)c1ccccc1` displayed an ED50 of 4.43 mg/kg.

`COc1ccccc1CNC1C2CC3CCCC2CN3[C@H]1C(c1ccccc1)c1ccccc1` (stereo not given in full) came in with a half-inhibitory concentration (IC50) on Substance-P receptor of 1.9 nM.

`COc1ccccc1CNC1C2CC3CCOC(C2)N3[C@H]1C(c1ccccc1)c1ccccc1` (stereo not given in full) registered an IC50 on Substance-P receptor of 7.2 nM.

`c1ccc(CNC2C3CC4CCCC(C3)N4[C@H]2C(c2ccccc2)c2ccccc2)cc1` (stereo not given in full) came in with an IC50 on Substance-P receptor of 170 nM.

On to `Clc1ccccc1CNC1C2CC3CCC(C2)N3[C@H]1C(c1ccccc1)c1ccccc1` (stereo not given in full), for which the IC50 on Substance-P receptor worked out at 7.1 nM.

On to `c1ccc(CNC2C3CC4CCC(C3)N4[C@H]2C(c2ccccc2)c2ccccc2)cc1` (stereo not given in full), for which, at Substance-P receptor, the IC50 stood at 68 nM.

For the molecule `FC(F)(F)c1ccccc1CNC1C2CC3CCCC(C2)N3[C@H]1C(c1ccccc1)c1ccccc1` (stereo not given in full), the IC50 at Substance-P receptor was determined as 4400 nM.

In turn, `Clc1ccccc1CNC1C2CC3CCCC(C2)N3[C@H]1C(c1ccccc1)c1ccccc1` (stereo not given in full) showed a concentration for half-maximal inhibition (IC50) at Substance-P receptor of 58 nM.

`Clc1ccccc1CN[C@H]1C2C3CCCC2CN(C3)[C@H]1C(c1ccccc1)c1ccccc1`: the IC50 on Substance-P receptor amounted to 39 nM.

At Substance-P receptor, `COc1ccccc1CNC1C2C3CCC2CN(C3)[C@H]1C(c1ccccc1)c1ccccc1` (stereo not given in full) yielded a 50% inhibitory concentration (IC50) of 2.4 nM. This molecule showed an ED50 in the assay listed under Cavia porcellus of 2.61 mg/kg.

`c1ccc(CN[C@H]2C3C4CCCC3CN(C4)[C@H]2C(c2ccccc2)c2ccccc2)cc1` displayed an IC50 at Substance-P receptor of 230 nM.

The molecule `COc1ccccc1CN[C@H]1C2CCN(CC2)[C@H]1C(c1ccccc1)c1ccccc1` [CP-96345] displayed an ED50 in the assay listed under Cavia porcellus of 2.83 mg/kg.

The IC50 is the point on the concentration scale where inhibition reaches its midpoint. A low value points to greater potency in that assay. Broadly, the ED50 is the dose that gives a 50% effect, or the effect in half of the subjects. A low value points to greater potency.
